Assay outcomes (PubChem BioAssay)
NCF1 inh = blocks human p47phox regulatory protein of NADPH oxidases. 220,000 tested, 0.53% active. AID 1274. p47phox/p22phox peptide binding, fluorescence polarization, 2 h. inhibition, % at 24.7 µM. P14598;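 active = inhibition above about 30%, limit read from the data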;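 also: 0% = p47phox with labelled peptide and 100% = labelled peptide alone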
Efa HMGR inh = E. faecalis class II HMG-CoA reductase inhibition; purified E. faecalis HMGR, NADPH absorbance 340 nm kinetic; inhibition, % at 10 µM; 190,000 tested, 0.41% active; AID 1066;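 active = inhibition above a set limit, the median over all tested compounds plus 3 SD, cut at about 9.5% in these data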;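 also: enzyme runs in reverse so mevalonate oxidation gives rising NADPH absorbance; 0% = complete reaction with DMSO and 100% = background rate lacking mevalonate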
DTT redox prof = compounds producing H2O2 with reducing agent – biochemical, NIH compound library profiling, artefact control for MLSCN library redox annotation, primary screen; 200,000 tested, 0.03% active; activation, % at 10 µM; DTT-dependent redox cycling H2O2, phenol red/HRP absorbance; 100% = 100 µM peroxide control, 0% = buffer; AID 878;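 active = activation of at least 50% relative to the plate's high and low controls in the primary single-dose screen; inactive = activation below 50%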;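 also: compound incubated with DTT at 0.8 mM final as the reducing agent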
PMI activator = phosphomannose isomerase (human) activation; P34949; activation factor at 20 µM; AID 1214; 190,000 tested, 0.005% active; purified human PMI, coupled resazurin fluorescence, 20 min; hits give high values; 1 = vehicle control, 0 substrate-free wells;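 active = activation factor of 2 or more at 20 µM, relative to plate controls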
Target sequence (P34949 whole entry, looked up): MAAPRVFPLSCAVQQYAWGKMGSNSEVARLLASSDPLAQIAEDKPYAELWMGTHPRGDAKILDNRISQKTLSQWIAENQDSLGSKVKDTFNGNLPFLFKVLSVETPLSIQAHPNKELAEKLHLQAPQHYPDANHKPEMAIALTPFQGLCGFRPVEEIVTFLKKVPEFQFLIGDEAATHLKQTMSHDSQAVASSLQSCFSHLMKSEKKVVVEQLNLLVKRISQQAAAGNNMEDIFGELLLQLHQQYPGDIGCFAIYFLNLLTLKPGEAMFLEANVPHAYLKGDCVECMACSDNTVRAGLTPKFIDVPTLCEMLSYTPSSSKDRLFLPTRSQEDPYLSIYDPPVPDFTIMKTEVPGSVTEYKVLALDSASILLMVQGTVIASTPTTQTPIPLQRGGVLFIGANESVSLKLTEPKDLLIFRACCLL
PMI act satM6P = increases human PMI activity with near-saturating mannose 6-phosphate; 190,000 tested, 0.34% active; P34949; coupled PMI enzyme assay, resazurin fluorescence, 20 min; hits give high values; 1 = untreated enzyme, 0 = substrate-free blank; AID 1216; activation factor at 20 µM;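 active = activation factor of 2 or more at 20 µM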
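Test system: Human PMI in coupled enzyme assay | Input: 15 ng/mL PMI | Medium: HEPES-buffered pH 7.4 with magnesium and detergent | Compound: One concentration, 20 µM, in 1% DMSO | Incubation: Enzyme reaction with compound 20 min at room temperature | Detection: Diaphorase-driven resazurin-to-resorufin fluorescence, excitation 544, emission 590 nm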
Diaph act CS = activates diaphorase or chemically reduces, flagging diaphorase assay artifacts. Diaphorase/resazurin coupled assay, resorufin fluorescence, 16 min; hits give high values; 1 = vehicle wells, 0 = NADH-free wells. activation factor at 20 µM. 190,000 tested, 0.005% active;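 active = diaphorase activity raised at least twofold by the compound at 20 µM; inactive = activation factor below 2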
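System – purified diaphorase enzyme from Clostridium kluyveri · Input – enzyme 0.07 U/mL final · Also added – final NADH 0.114 mM, resazurin 0.1 mM · Measured by – fluorescence of resorufin, 544 nm excitation, 590 nm emission · Timing – 16 min enzyme reaction, ambient temperature · Measure – resorufin increase flagging diaphorase activators or reducers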
The depositor's hits bear a star; nt = not tested or not shown; + = active, no number; ! = not confirmed by another sample. Most compounds without a hit are left out; they make up all but 1.2% or so of the library.

SMILES | NCF1 inh | Efa HMGR inh | DTT redox prof | PMI activator | PMI act satM6P | Diaph act CS
CSc1nnc(C)c(=O)n1COC(=O)COc1ccc(Cl)cc1Cl | 48* | -3 | 0 | 1.1 | 1 | 0.8
O=C(COCc1nc2ccccc2c(=O)[nH]1)NCC1CCCCC1 | -9 | 15* | 0 | 0.9 | 1 | 0.8
O=C(OCn1nnc2ccccc2c1=O)c1cc(-c2ccccc2)nc2ccccc12 | -14 | -8 | 0 | 0.8 | 0.9 | 0.8
CCc1ccccc1NC(=O)C1CC(c2ccc(F)cc2)=NO1 (stereo not given) | 33* | -1 | -3 | 1 | 1.1 | 0.9
Cc1cccc(NC2=C/C(=N/S(=O)(=O)c3cccs3)c3ccccc3C2=O)c1 | 15 | 1 | 6 | 1 | 0.4 | 0.9
CC(C)C(C(=O)O)N1C(=O)/C(=C/C=C/c2ccco2)SC1=S (stereo not given) | -81 | 11* | 2 | 1.1 | 1.1 | 0.5
N#CC12COC3(CCCCC3C1(C#N)C#N)OC2=N (stereo not given) | 5 | nt | nt | nt | nt | nt
Cn1cnnc1SCC(=O)NCCc1ccc(Cl)cc1Cl | -1 | -5 | -1 | 1.1 | 1.1 | 1.1
Cn1c(=O)c2c(ncn2CC(=O)Nc2ccccc2)n(C)c1=O | 5 | 1 | 0 | 1 | 1 | 1
Cc1ccc(NC(=O)COC(=O)CCc2ccc(S(=O)(=O)N3CCOCC3)cc2)cc1F | -12 | 0 | -1 | 1.1 | 1.1 | 1
Cc1ccc(-n2c(Cc3cccs3)nnc2SCC(=O)Nc2ccc(F)c(F)c2)cc1 | 75* | -3 | 0 | 0.9 | 0.9 | 0.8
O=C(NCc1cccnc1)c1cc(-c2ccccc2)on1 | 7 | 0 | 0 | 0.9 | 0.9 | 0.9
COC(=O)[C@H](CC(C)C)NC(=O)N1CCC(C)CC1 | -5 | nt | nt | nt | nt | nt
Cc1cc(C)c2nc(SCC(=O)NNC(=O)c3ccco3)c(C)cc2c1 | -10 | -5 | -1 | 0.9 | 0.9 | 0.9
CCN1c2ccccc2N(C)C1(C)c1ccccc1 (stereo not given) | 63* | -2 | 1 | 0.4 | 0.5 | 0.4
CN(C)CCOC(c1ccccc1)c1ccccc1 | 1 | 18*! | 2 | 1.1 | 1.1 | 0.9
Cc1ccc2nc(=O)c(NNc3ccccc3)cnc2c1 | 4 | -5 | 0 | 1 | 0.9 | 0.8
Cc1ccc(C)c(NC(=O)c2sc(Cl)nc2-c2ccccc2)c1 | 2 | -5 | 0 | 1 | 1 | 0.9
CCOC(=O)C1=C(C)C/C(=N\NC(=O)c2ccccc2O)CC1 | -8 | nt | nt | nt | nt | nt
CCn1c(N2CCN(C(=S)NCCc3ccccc3)CC2)nc2ccccc21 | -20 | nt | -8 | 0.9 | 0.9 | 0.7
C/C(=N\Nc1ccc(F)cc1)c1ccncc1 | -12 | -5 | 0 | 1.6 | 2.5* | 0.9
Cc1cccc(NC(=O)NC(C)C(c2ccccc2)N2CCN(C)CC2)c1 (stereo not given) | -6 | -7 | -1 | 1 | 0.9 | 1.1
C=CCNc1nc(=S)[nH]c2cc(OC)c(OC)cc12 | -13 | -5 | -2 | 1 | 1 | 0.8
COc1ccc(-c2ccc(SCC(=O)c3ccccc3)nn2)cc1OC | nt | 11* | 1 | 1 | 1 | 0.8
Cc1[nH][nH]c(=O)c1C(c1c(C)[nH][nH]c1=O)c1cn(Cc2ccccc2Cl)c2ccccc12 | -13 | 67* | 1 | 0.7 | 0.5 | 0.5
SMILES | NCF1 inh | Efa HMGR inh | DTT redox prof | PMI activator | PMI act satM6P | Diaph act CS
COC(=O)c1cc(C#N)c(N2CC(C)OC(C)C2)nc1C (stereo not given) | -13 | 0 | 0 | 0.9 | 0.9 | 0.9
COc1ccc(C(=O)c2sc3nc(-c4ccccc4)ccc3c2N)cc1OC | 30* | -6 | -8 | 1.2 | 1.6 | 0.9
Cn1c(OCc2cccnc2)nc2c1c(=O)n(Cc1ccc(Cl)cc1)c(=O)n2C | nt | nt | 0 | nt | nt | nt
O=C(COC(=O)CCc1c[nH]c2ccccc12)NC1CCS(=O)(=O)C1 (stereo not given) | -14 | 15* | 2 | 1.1 | 1 | 1
C/C(=N\Nc1cccc2cccnc12)c1ccc(C)cc1 | -10 | 0 | -1 | 1.6 | 2.1* | 0.8
CCCCn1c(NS(=O)(=O)c2ccccc2)c(S(=O)(=O)c2ccc(C)cc2)c2nc3ccccc3nc21 | -12 | -2 | 100* | 0.8 | 0.4 | 0.6
CC(=O)CC(C)(C)NC(C)=S | -13 | nt | nt | nt | nt | nt
Cc1ccc(C(=O)COC(=O)c2ccc3c(c2)C(=O)N(c2cccc4ncccc24)C3=O)cc1C | 73* | 5 | -3 | 1 | 1.2 | 1.3
O=C(Oc1ccc(/C=N/O)cc1)c1ccccc1 | -5 | -8 | 2 | 0.9 | 0.9 | 0.9
O=C(c1cccnc1)N1CCN(C/C=C/c2ccccc2)CC1 | -16 | 2 | 0 | 1 | 1 | 0.9
COc1ccc2[nH]c3c4c(ccc3c2c1)C(=O)C=CC4=O | 31* | nt | nt | nt | nt | nt
CCCNS(=O)(=O)c1ccc(OCC(=O)N2CCCC2)cc1 | 1 | -5 | 1 | 1 | 1 | 1.1
c1ccc2[nH]c(-c3ccnc4ccccc34)nc2c1 | +! | -2 | -2 | 1 | 1 | 1
CCn1c(SCC(=O)N2CCN(c3ccccc3)CC2)nnc1-c1ccncc1 | -6 | 0 | 0 | 1.7 | 2.6* | 0.8
COC(=O)c1cc(Br)c(=O)n(-c2ccc(F)cc2)c1 | 31* | -2 | 0 | 1 | 1 | 0.9
COc1ccc(CNCc2cn(-c3cccc(F)c3)nc2-c2ccc(C)o2)cc1 | -26 | -4 | -1 | 0.9 | 0.9 | 1.1
Cc1nnc(SCC(=O)N2CCCC2)n(N)c1=O | 1 | 10* | 0 | 1.1 | 1.1 | 1.1
O=C(Nc1ccc2c(c1)OCCO2)c1c(F)c(F)c(F)c(F)c1F | 63* | 0 | 1 | 1 | 1 | 0.9
O=C1CCN(N=Nc2cccc(Cl)c2)N1 | -27 | -11 | 0 | 1.8 | 2.2* | 1
Cc1onc(-c2ccccc2)c1C(=O)OCC(=O)NCc1ccc(F)cc1 | 2 | -4 | -3 | 1.1 | 1.1 | 0.9
O=C(CCN1C(=O)/C(=C/c2cccs2)SC1=S)Nc1ccccn1 | -124 | -4 | 0 | 1.1 | 1 | 1
Nc1cc([N+](=O)[O-])ccc1N1C(=O)CCCC1=O | 3 | nt | nt | nt | nt | nt
COc1cc(S(=O)(=O)N2CCC(c3nc4ccccc4s3)CC2)ccc1S(=O)(=O)N1CC(C)CC(C)C1 (stereo not given) | 10 | 6 | 1 | 1 | 1 | 0.9
O=C(Sc1nnnn1C1CCCCC1)c1cccs1 | -15 | 0 | 2 | 1.6 | 2.2* | 1
